≈ marks a conversion by molar mass, not a printed value.
Legend:
[1] = Binding affinity to Escherichia coli N-terminal 6 his tagged BamA barrel domain (421 to 810 residues) assessed as dissociation constant measured after 15 mins by microscale thermophoresis analysis
Summary of the method: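 Microscale thermophoresis with E. coli BamA at 50 nM in 50 mM HEPES pH 7.6, 5 mM MgCl2, 0.05% Tween. Ligand stock was in water and diluted in HEPES buffer. It was tested from the highest soluble concentration, mostly 2 mM, in 1:1 serial dilution over 16 samples. A labeling/fluorescence pretest was run for each sample.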

Pseudomonas aeruginosa [2] = experiment: Antibacterial activity against multidrug resistant Pseudomonas aeruginosa 83979 clinical isolate assessed as reduction in bacterial growth measured after 24 hrs; assay type: functional
Acinetobacter baumannii [3] = experiment: Antibacterial activity against Acinetobacter baumannii ATCC 17978 assessed as reduction in bacterial growth measured after 24 hrs; assay type: functional
Pseudomonas aeruginosa [4] = experiment: Antibacterial activity against Pseudomonas aeruginosa PA14 DSM 19882 assessed as reduction in bacterial growth measured after 24 hrs; conditions: PA14 DSM 19882, 24 h
Pseudomonas aeruginosa [5] = experiment: Antibacterial activity against multidrug resistant Pseudomonas aeruginosa 84389 clinical isolate assessed as reduction in bacterial growth measured after 24 hrs; assay type: functional
Acinetobacter baumannii [6] = experiment: Antibacterial activity against Acinetobacter baumannii NCTC 13301 assessed as reduction in bacterial growth measured after 24 hrs; assay type: functional
Acinetobacter baumannii [7] = experiment: Antibacterial activity against Acinetobacter baumannii DSM-30007 assessed as reduction in bacterial growth measured after 24 hrs; assay type: functional

SMILES | Kd [1] [µM] | MIC (Pseudomonas aeruginosa [2]) [µg/mL] | MIC (Acinetobacter baumannii [3]) [µg/mL] | MIC (Pseudomonas aeruginosa [4]) [µg/mL] | MIC (Pseudomonas aeruginosa [5]) [µg/mL] | MIC (Acinetobacter baumannii [6]) [µg/mL] | MIC (Acinetobacter baumannii [7]) [µg/mL]
C[C@@H](O)[C@@H]1NC(=O)[C@H]2NC(=O)[C@H](CC(N)=O)NC(=O)[C@@H](N)Cc3c[nH]c4c(cccc34)O[C@@H]2c2c[nH]c3cc(ccc23)[C@H](CCCN)[C@@H](C(=O)N[C@@H](CCC(N)=O)C(=O)N[C@@H](Cc2c[nH]c3ccccc23)C(=O)O)NC1=O | 2.2 | – | – | – | – | – | –
N=C(N)NCCC[C@H](NC(=O)[C@H]1NC(=O)[C@H](CO)NC(=O)[C@H]2NC(=O)[C@H](CCC(N)=O)NC(=O)[C@@H](N)Cc3c[nH]c4c(cccc34)O[C@@H]2c2c[nH]c3cc(ccc23)[C@@H]1CCCN)C(=O)N[C@@H](Cc1c[nH]c2ccccc12)C(=O)O | – | 8 (≈ 7.35 µM) | 16 (≈ 14.7 µM) | 16 (≈ 14.7 µM) | 16 (≈ 14.7 µM) | 8 (≈ 7.35 µM) | 2 (≈ 1.84 µM)
C[C@@H](O)[C@@H]1NC(=O)[C@H]2NC(=O)[C@H](CC(=O)O)NC(=O)[C@@H](N)Cc3c[nH]c4c(cccc34)O[C@@H]2c2c[nH]c3cc(ccc23)[C@H](CCCN)[C@@H](C(=O)N[C@@H](CCCNC(=N)N)C(=O)N[C@@H](Cc2c[nH]c3ccccc23)C(=O)O)NC1=O | 22.6 | – | – | – | – | – | –

Source: ChEMBL document CHEMBL5375998, “New Genetically Engineered Derivatives of Antibacterial Darobactins Underpin Their Potential for Antibiotic Development” (J Med Chem, 2023)
